≈ marks a conversion by molar mass, not a printed value. Calls of active or inactive are those of the source. The rule behind the calls is not given here.
Columns and labels:
[1] = system: Plasmodium falciparum; assay: Antiplasmodial activity against erythrocytic stage of chloroquine/pyrimethamine/cycloguanil resistant-Plasmodium falciparum FCR3 after 48 hrs by [3H]-hypoxanthine incorporation assay; assay type: functional; conditions: FCR-3/Gambia
How it was run: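 FCR3 P. falciparum, resistant to CQ (100 ng/mL) and pyrimethamine (15 nM), was synchronized to rings and grown at 1% parasitemia and 2% haematocrit in group O erythrocytes. Medium was RPMI 1640 with Albumax II, at 37 °C under 2% O2/5.5% CO2. Cells were exposed for 48 h to serial dilutions from 0.05 to 2x10^-6 mg/ml. Read-out was [3H]-hypoxanthine incorporation, in triplicate, two independent assays. IC50 came from dose-response curves.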

[2] = Cytotoxicity against human HuH7 cells after 72 hrs by MTT assay; assay type: toxicity, cell-based, Huh-7
How it was run: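 Huh-7 human hepatocellular carcinoma cells, 4 × 10^3 per well in DMEM with 10% FBS and 1% penicillin-streptomycin-glutamine. Exposed to eight 2-fold dilutions spanning 100 to 0.78 µg/mL for 72 h. MTT added for 2-4 h, then detergent solubilization for 2 h in the dark at room temperature; absorbance read at 570 nm. CC50 is the mean of at least two experiments run in duplicate.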

[3] = system: Plasmodium berghei; assay: Antiplasmodial activity against erythrocytic stage of chloroquine-resistant Plasmodium berghei ANKA infected in ip dosed BALB/c mouse assessed as reduction in parasitemia administered 3 hrs post infection for 4 days by Giemsa staining based microscopic assay; assay type: functional
How it was run: (§1)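 Peters' four-day suppressive test. Male naïve BALB/c mice, 25 ± 5 g, 4-5 weeks old, 5 per group, were infected ip on day 0 with 2x10^7 P. berghei ANKA parasitized erythrocytes. Dosing was ip from 2 mg/ml stocks in 10% DMSO, first given 1-3 h post-infection and repeated on days 1-3. Saline went to controls. On day 4, parasitemia was counted on Giemsa tail smears and activity = 100 − (treated/control mean parasitemia)×100.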

[4] = system: Plasmodium berghei; assay: Antiplasmodial activity against erythrocytic stage of chloroquine-resistant Plasmodium berghei ANKA infected in BALB/c mouse assessed as inhibition of parasitemia at 0.1 mg/kg/day, ip administered 3 hrs post infection for 4 days by Giemsa staining based microscopic assay relative to control; assay type: functional; how it was run: as §1
[5] = system: Plasmodium berghei; assay: Antiplasmodial activity against erythrocytic stage of chloroquine-resistant Plasmodium berghei ANKA infected in BALB/c mouse assessed as inhibition of parasitemia at 1 mg/kg/day, ip administered 3 hrs post infection for 4 days by Giemsa staining based microscopic assay relative to control; assay type: functional; how it was run: as §1
[6] = system: Plasmodium berghei; assay: Antiplasmodial activity against erythrocytic stage of chloroquine-resistant Plasmodium berghei ANKA infected in BALB/c mouse assessed as inhibition of parasitemia at 5 mg/kg/day, ip administered 3 hrs post infection for 4 days by Giemsa staining based microscopic assay relative to control; assay type: functional; how it was run: as §1
[7] = system: Plasmodium berghei; assay: Antiplasmodial activity against erythrocytic stage of chloroquine-resistant Plasmodium berghei ANKA infected in BALB/c mouse assessed as inhibition of parasitemia at 10 mg/kg/day, ip administered 3 hrs post infection for 4 days by Giemsa staining based microscopic assay relative to control; assay type: functional; how it was run: as §1
[8] = system: Plasmodium berghei; assay: Antiplasmodial activity against erythrocytic stage of chloroquine-resistant Plasmodium berghei ANKA infected in BALB/c mouse assessed as mean survival time at 0.1 to 10 mg/kg/day, ip administered 1 to 3 hrs post infection qd measured on day 4 post last dose by giemsa staining-based microscopic analysis; assay type: functional, organism-based
How it was run: (§2)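 BALB/c mice, 5 per group, were infected ip with 2x10^7 P. berghei ANKA parasitized erythrocytes. They were dosed ip at 0.1, 1, 5 or 10 mg/kg/day from 2 mg/ml stocks in 10% DMSO, starting 1-3 h post-infection, once daily on days 0-3. Saline went to controls. Groups were compared by Kaplan-Meier with a log-rank (Mantel-Cox) test.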

[9] = system: Mus musculus; assay: Toxicity in BALB/c mouse infected with erythrocytic stage of chloroquine-resistant Plasmodium berghei ANKA assessed as weight loss at 0.1 to 10 mg/kg/day, ip administered 3 hrs post infection for 4 days; assay type: organism-based; conditions: in vivo
[10] = system: Mus musculus; assay: Toxicity in BALB/c mouse assessed as mortality at 1000 mg/kg, ip measured up to 7 days; assay type: organism-based; conditions: in vivo, 168 h
How it was run: (§3)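 For the LD50 test, BALB/c mice were given single ip doses of 50, 100, 200, 500, 600, 800 or 1000 mg/kg BW and observed for mortality over 7 days.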

[11] = system: Mus musculus; assay: Toxicity in BALB/c mouse assessed as mortality at 500 mg/kg, ip measured up to 7 days; assay type: organism-based; conditions: in vivo, 168 h; how it was run: as §3
[12] = Toxicity in ip dosed BALB/c mouse assessed as mortality measured up to7 days; assay type: organism-based; conditions: in vivo; how it was run: as §3
[13] = Therapeutic index, ratio of LD50 for BALB/c mouse to ED50 for erythrocytic stage of chloroquine-resistant Plasmodium berghei ANKA infected in BALB/c mouse; conditions: read-out: Ratio LD50/ED50
How it was run: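 TI = LD50/ED50. LD50 was taken from BALB/c mice dosed ip at 50-1000 mg/kg and observed for 7 days. ED50 came from the P. berghei ANKA four-day suppressive test with ip dosing.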

[14] = system: Plasmodium berghei; assay: Antiplasmodial activity against erythrocytic stage of chloroquine-resistant Plasmodium berghei ANKA infected in ip dosed BALB/c mouse assessed as increase in mouse survival time administered once daily 3 hrs post infection for 4 consecutive days by Giemsa staining based microscopic assay; assay type: functional, organism-based; how it was run: as §2

Compound `Fc1cccc(Nc2ccnc3cc(Cl)ccc23)c1` has an IC50 [1] of 0.098 µg/mL (≈ 0.359 µM) and a CC50 at 72 h [2] of over 100 µg/mL.

`CCN(CC)Cc1cc(Nc2ccnc3cc(Cl)ccc23)ccc1O` [AMODIAQUINE] showed an ED50 [3] of 1.19 mg/kg, an inhibition in vivo at 0.1 mg/kg/day [4] of 28% and an inhibition in vivo at 1 mg/kg/day [5] of 48.2%. For the same compound, the inhibition in vivo at 5 mg/kg/day [6] was 67.1% and the inhibition in vivo at 10 mg/kg/day [7] was 94.1%.

`Fc1ccc(Nc2ccnc3cc(Cl)ccc23)c(Cl)c1` showed an IC50 [1] of 0.065 µg/mL (≈ 0.212 µM) and a CC50 at 72 h [2] of over 100 µg/mL.

`COc1cc(Nc2ccnc3cc(Cl)ccc23)cc(OC)c1OC` gave an IC50 [1] of 0.64 µg/mL (≈ 1.86 µM) and a CC50 at 72 h [2] of over 100 µg/mL.

Work on `Clc1ccc(Cl)c(Nc2ccnc3cc(Cl)ccc23)c1` yielded an IC50 [1] of 0.056 µg/mL (≈ 0.173 µM) and a CC50 at 72 h [2] of over 100 µg/mL.

For `Fc1ccc(Nc2ccnc3cc(Cl)ccc23)c(F)c1`, the IC50 [1] was 0.045 µg/mL (≈ 0.155 µM) and the CC50 at 72 h [2] was over 100 µg/mL.

With `Cc1ccc(Nc2ccnc3cc(Cl)ccc23)cc1C` the IC50 [1] was 0.16 µg/mL (≈ 0.566 µM) and the CC50 at 72 h [2] was over 100 µg/mL.

Compound `Cc1ccc(C)c(Nc2ccnc3cc(Cl)ccc23)c1` has an IC50 [1] of 0.46 µg/mL (≈ 1.63 µM) and a CC50 at 72 h [2] of over 100 µg/mL.

Compound `Clc1ccc(Nc2ccnc3cc(Cl)ccc23)c(Cl)c1` has an IC50 [1] of 0.76 µg/mL (≈ 2.35 µM) and a CC50 at 72 h [2] of over 100 µg/mL.

Work on `Clc1ccc2c(Nc3ccccc3Br)ccnc2c1` yielded an IC50 [1] of 0.17 µg/mL (≈ 0.51 µM) and a CC50 at 72 h [2] of over 100 µg/mL.

`Fc1ccc(Nc2ccnc3cc(Cl)ccc23)cc1Cl` showed an IC50 [1] of 1.9 µg/mL (≈ 6.19 µM) and a CC50 at 72 h [2] of over 100 µg/mL.

With `Cc1cc(F)ccc1Nc1ccnc2cc(Cl)ccc12` the IC50 [1] was 0.076 µg/mL (≈ 0.265 µM) and the CC50 at 72 h [2] was over 100 µg/mL.

For `COc1ccc(OC)c(Nc2ccnc3cc(Cl)ccc23)c1`, the IC50 [1] was 0.022 µg/mL (≈ 0.0699 µM), the CC50 at 72 h [2] was over 100 µg/mL and the ED50 [3] was 2.23 mg/kg. The inhibition in vivo at 0.1 mg/kg/day [4] was 12%, the inhibition in vivo at 1 mg/kg/day [5] was 21.7% and the inhibition in vivo at 5 mg/kg/day [6] was 58.1%. For the same compound, the inhibition in vivo at 10 mg/kg/day [7] was 93.4%, the Activity [8] was “Active” and the Activity [9] was “Non-Toxic”. For the same compound, the Activity [10] was “Toxic”, the Activity [11] was “Non-Toxic” and the LD50 at 7 days [12] was 800 mg/kg. For the same compound, the selectivity ratio [13] was 359 and the Activity [14] was “Dose-dependent effect”.

Compound `Cc1cccc(C)c1Nc1ccnc2cc(Cl)ccc12` has an IC50 [1] of 0.046 µg/mL (≈ 0.163 µM) and a CC50 at 72 h [2] of over 100 µg/mL.

With `Fc1ccc(Nc2ccnc3cc(Cl)ccc23)cc1` the IC50 [1] was 0.029 µg/mL (≈ 0.106 µM), the CC50 at 72 h [2] was over 100 µg/mL and the ED50 [3] was 2.06 mg/kg. For the same compound, the inhibition in vivo at 0.1 mg/kg/day [4] was 21.6%, the inhibition in vivo at 1 mg/kg/day [5] was 32% and the inhibition in vivo at 5 mg/kg/day [6] was 54.2%. The inhibition in vivo at 10 mg/kg/day [7] was 79.1%, the Activity [8] was “Active” and the Activity [9] was “Non-Toxic”. The Activity [10] was “Toxic”, the Activity [11] was “Non-Toxic” and the LD50 at 7 days [12] was 800 mg/kg. The selectivity ratio [13] was 388 and the Activity [14] was “Dose-dependent effect”.

For `Cc1ccc(Nc2ccnc3cc(Cl)ccc23)c(C)c1`, the IC50 [1] was 0.4 µg/mL (≈ 1.41 µM) and the CC50 at 72 h [2] was over 100 µg/mL.

Work on `Cc1cccc(Nc2ccnc3cc(Cl)ccc23)c1C` yielded an IC50 [1] of 0.036 µg/mL (≈ 0.127 µM) and a CC50 at 72 h [2] of over 100 µg/mL.

From ChEMBL document CHEMBL3865810, “4-Aminoquinoline derivatives: Synthesis, in vitro and in vivo antiplasmodial activity against chloroquine-resistant parasites” (Eur J Med Chem, 2016)
